14 compounds from ChEMBL document CHEMBL4145490, “((S)-3-Mercapto-2-methylpropanamido)acetic acid derivatives as metallo-β-lactamase inhibitors: Synthesis, kinetic and crystallographic studies” (Eur J Med Chem, 2018) can be followed below.

Structures are written as SMILES. The source made the active and inactive calls. No cut-off for these calls is given here.

The nature of series [1]: Inhibition of N-terminal his-tagged bacterial NDM1 expressed in Escherichia coli BL21(DE3) pLyS cells. Also on record: species or system Bacteria.
Series [2] is described as follows: Inhibition of N-terminal his-tagged bacterial VIM2 (27 to 266 residues) expressed in Escherichia coli BL21(DE3) pLyS cells. Also on record: species or system Bacteria.
A short description of series [3]: Inhibition of bacterial NDM1 (1 to 270 residues) expressed in Escherichia coli Transetta (DE3) cells using FC-5 as substrate by fluorescence assay. The arrangement: species or system Bacteria.
The species entered for series [4] is Danio rerio. In words: Toxicity in FLK-1 promoter EGFP transgenic zebrafish embryos assessed as effect on morphology at 20 uM incubated for 4 to 96 hrs post fertilization by fluorescence microscopic analysis. The class given is organism-based. The settings on record: in vivo.
For series [5], the species on record is Danio rerio. Nature of the series: Toxicity in FLK-1 promoter EGFP transgenic zebrafish embryos assessed as effect on angiogenesis at 20 uM incubated for 4 to 96 hrs post fertilization by fluorescence microscopic analysis. The settings on record: in vivo. The class given is organism-based.
In series [6] the test system is Escherichia coli. In words: Growth inhibition of Escherichia coli DH5alpha expressing Escherichia coli VIM2 after 16 to 20 hrs by CLSI broth microdilution method. The class given is organism-based, DH5[alpha]. The settings on record: in vivo. Summed up: (§1)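 MICs of meropenem against E. coli DH5α carrying a VIM-2-encoding plasmid, and against a control E. coli strain, with meropenem alone or combined with inhibitor at fixed 100, 200 or 500 µM. Fold change is the MIC shift relative to meropenem alone.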
(In broth dilution the organism is exposed to a series of concentrations in liquid medium.)

Series [7] has as its system Escherichia coli. In words: Potentiation of meropenem induced antibacterial activity against Escherichia coli DH5alpha by measuring meropenem MIC at 200 uM after 16 to 20 hrs by CLSI broth microdilution method (reference value: <0.25 microg/ml). The class given is functional. To be noted: DH5[alpha]. Summed up:
as §1

A short description of series [8]: Inhibition of bacterial VIM2 (27 to 266 residues) expressed in Escherichia coli Transetta (DE3) cells using FC-5 as substrate in presence of 100 uM Zn2+ by fluorescence assay. Also on record: species or system Bacteria. Summed up:
(§2)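 VIM-2 inhibition determined as dose-inhibition curves, with the assay run at added Zn(II) of 0, 1 or 100 µM.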

Series [9] concerns Bacteria. In words: Reversible inhibition of bacterial VIM2 (27 to 266 residues) expressed in Escherichia coli Transetta (DE3) cells at 0.77 uM using FC-5 as substrate up to 500 secs by jump dilution assay. Summed up:
(§3)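 Jump-dilution reversibility test. VIM-2 at 100-fold its activity-assay concentration was preincubated with inhibitor for 30 min at room temperature, then rapidly diluted 100-fold, and enzyme activity was followed.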

Series [10] is filed under the species Danio rerio. In words: Toxicity in FLK-1 promoter EGFP transgenic zebrafish embryos assessed as limited mobility at 20 uM incubated for 4 to 96 hrs post fertilization by fluorescence microscopic analysis. The class given is organism-based. To be noted: in vivo.
The species entered for series [11] is Danio rerio. In words: Toxicity in FLK-1 promoter EGFP transgenic zebrafish embryos assessed as death at 20 uM incubated for 4 to 96 hrs post fertilization by fluorescence microscopic analysis. The class given is organism-based. The settings on record: in vivo.
Series [12] concerns Escherichia coli. In words: Growth inhibition of Escherichia coli DH5alpha after 16 to 20 hrs by CLSI broth microdilution method. The class given is organism-based, DH5[alpha]. To be noted: in vivo. Summed up: as §1
The subject of series [13] is Escherichia coli. Nature of the series: Potentiation of meropenem induced antibacterial activity against Escherichia coli DH5alpha by measuring meropenem MIC at 500 uM after 16 to 20 hrs by CLSI broth microdilution method (reference value: <0.25 microg/ml). The class given is functional. The settings on record: DH5[alpha]. In outline:
as §1

For series [14], the target named is Metallo-beta-lactamase (Escherichia coli) (UniProt Q5U7L7). Nature of the series: Inhibition of Escherichia coli VIM2 expressed in Escherichia coli DH5alpha assessed as potentiation of meropenem induced antibacterial activity by measuring meropenem MIC at 500 uM after 16 to 20 hrs by CLSI broth microdilution method (reference value: 16 microg/ml). In outline: as §1

The target is the same in series [15]. In words: Inhibition of Escherichia coli VIM2 expressed in Escherichia coli DH5alpha assessed as potentiation of meropenem induced antibacterial activity by measuring meropenem MIC at 200 uM after 16 to 20 hrs by CLSI broth microdilution method (reference value: 16 microg/ml). In outline:
as §1

Series [16] in a line: Inhibition of bacterial VIM2 (27 to 266 residues) expressed in Escherichia coli Transetta (DE3) cells using FC-5 as substrate by fluorescence assay. The arrangement: species or system Bacteria.
Series [17] concerns the target Metallo-beta-lactamase (Escherichia coli) (UniProt Q5U7L7). Nature of the series: Inhibition of Escherichia coli VIM2 expressed in Escherichia coli DH5alpha assessed as potentiation of meropenem induced antibacterial activity by measuring fold reduction of meropenem MIC after 16 to 20 hrs by CLSI broth microdilution method relative to control. In outline:
as §1

In series [18] the test system is Escherichia coli. Nature of the series: Potentiation of meropenem induced antibacterial activity against Escherichia coli DH5alpha by measuring meropenem MIC at 100 uM after 16 to 20 hrs by CLSI broth microdilution method (reference value: <0.25 microg/ml). The class given is functional. The settings on record: DH5[alpha]. Summed up: as §1
Series [19] concerns the target Metallo-beta-lactamase (Escherichia coli) (UniProt Q5U7L7). Nature of the series: Inhibition of Escherichia coli VIM2 expressed in Escherichia coli DH5alpha assessed as potentiation of meropenem induced antibacterial activity by measuring meropenem MIC at 100 uM after 16 to 20 hrs by CLSI broth microdilution method (reference value: 16 microg/ml). Summed up: as §1

The test system of series [20] is HEK-293T. In words: Cytotoxicity against HEK293T cells assessed as reduction in cell viability at 50 uM after 72 hrs by MTT assay relative to control. The class given is cell-based. The settings on record: human. For orientation: Tetrazolium assays rely on reduction of a dye to a coloured formazan, in cell work by metabolically active cells.
Series [21] is described as follows: Inhibition of bacterial VIM2 (27 to 266 residues) expressed in Escherichia coli Transetta (DE3) cells using FC-5 as substrate in presence of 1 uM Zn2+ by fluorescence assay. The arrangement: species or system Bacteria. In outline:
as §2

In series [22] the test system is Bacteria. Nature of the series: Reversible inhibition of bacterial VIM2 (27 to 266 residues) expressed in Escherichia coli Transetta (DE3) cells at 0.14 uM using FC-5 as substrate up to 500 secs by jump dilution assay. In outline:
as §3

In series [23] the test system is Bacteria. In words: Reversible inhibition of bacterial VIM2 (27 to 266 residues) expressed in Escherichia coli Transetta (DE3) cells at 7.5 uM using FC-5 as substrate up to 500 secs by jump dilution assay. In outline:
as §3

In general, IC50 refers to the concentration that gives 50% inhibition. The pIC50 is the IC50 on a negative log10 scale, so that one unit is a factor of ten. High values mean a low IC50, low ones a high IC50. With `C[C@H](CS)C(=O)N[C@H](Cc1c[nH]c2ccccc12)C(=O)O`, the IC50 in series [1] was 64800 nM; in [2], 50 nM. Further, the pIC50 came out at 4.19 in series [1] and 7.26 in series [2].

Consider `C[C@H](CS)C(=O)N[C@H](C(=O)O)c1ccc(O)cc1`, for which the IC50 turned out to be 24000 nM in [3], 66 nM in series [8], 77 nM in [16] and 72.9 nM in [21]. Moreover, the pIC50 in series [3] was found to be 4.62; in series [16], 7.11. In addition, the Activity result in series [4], in series [5], in series [10], in series [11] and in [20] was “Non-Toxic” each time. Moreover, the MIC was > 128 µg/mL in series [6]; < 0.25 µg/mL in series [7]; > 128 µg/mL in series [12]; < 0.25 µg/mL in series [13]; 8 µg/mL in series [14]; 16 µg/mL in series [15]. In addition, the MIC in [18] is < 0.25 µg/mL; in series [19], 16 µg/mL. For the same compound, the inhibition entry in [9] is “inactive”. Further, the fold change (FC) in [17] fell in the range of 2 to 4.

Turning to `C[C@H](CS)C(=O)N[C@@H](Cc1ccc(O)cc1)C(=O)O`, in series [3], the IC50 amounted to 326000 nM and the pIC50 worked out at 3.49. Moreover, in series [16], half-maximal inhibition (IC50) required 490 nM and the pIC50 is 6.31.

`C[C@H](CS)C(=O)N[C@@H](C(=O)O)c1ccc(F)cc1`: the results for the IC50 in [3] and in [16] were 5590 nM and 55 nM, respectively. Further, the pIC50 came out at 5.25 in [3] and 7.26 in series [16].

In [3], `C[C@H](CS)C(=O)N[C@@H](Cc1ccccc1)C(=O)O` gave an IC50 of 233000 nM and a pIC50 of 3.63. In series [16], half-maximal inhibition (IC50) was put at 2850 nM and the negative logarithm of the IC50 (pIC50) worked out at 5.55.

In [1], `C[C@H](CS)C(=O)N[C@@H](Cc1c[nH]c2ccccc12)C(=O)O` came in with a half-maximal inhibitory concentration (IC50) of 24800 nM and a negative-log IC50 (pIC50) of 4.61. In addition, in series [2], the IC50 is 1060 nM and the pIC50 is on record as 5.97.

Turning to `C[C@H](CS)C(=O)N[C@H](C(=O)O)c1ccc(F)cc1`, the IC50 was determined as 11700 nM in series [3] and 121 nM in series [16]. Further, the values for the pIC50 in [3] and in series [16] were 4.93 and 6.92, respectively.

Regarding `C[C@H](CS)C(=O)N[C@H](C(=O)O)c1ccccc1`, the IC50 amounted to 8770 nM in [3] and 39 nM in series [16]. For the same compound, the pIC50 is 5.06 in series [3] and 7.41 in series [16].

In series [2], `C[C@H](CS)C(=O)N1CCC[C@@H]1C(=O)O` [D-CAPTOPRIL] showed an IC50 of 4550 nM and a pIC50 of 5.34.

With `C[C@H](CS)C(=O)N[C@H](Cc1ccc(O)cc1)C(=O)O`, the IC50 in series [3] came to 73100 nM; in [16], 276 nM. For the same compound, the negative-log IC50 (pIC50) stood at 4.14 in [3] and 6.56 in [16].

Take `C[C@H](CS)C(=O)N[C@@H](C(=O)O)c1ccc(O)cc1`: the IC50 in series [3] was 3570 nM; in series [8] it was 12.3 nM; in [16] it was 9.57 to 13.7 nM; in [21] it was 14.8 nM. Also, the negative-log IC50 (pIC50) is 5.45 in series [3] and 7.86 in series [16]. For the same compound, the Activity entry in [4] is reported as “Non-Toxic”; in [5], “Non-Toxic”; in [10] it was “Non-Toxic”; in series [11] it was “Non-Toxic”; in series [20], 8%. Also, the MIC in series [6] is > 128 µg/mL; in series [7], < 0.25 µg/mL; in series [12] it was > 128 µg/mL; in series [13] it was < 0.25 µg/mL; in [14], 4 µg/mL; in [15] it was 8 µg/mL. Also, the MIC is < 0.25 µg/mL in series [18] and 8 µg/mL in series [19]. Moreover, the inhibition result in series [22] was “inactive”. Moreover, in [17], the fold change (FC) was 2 to 4.

Turning to `C[C@H](CS)C(=O)N[C@@H](C(=O)O)c1ccccc1`, in series [3], inhibition was half-maximal at 20500 nM (IC50) and the pIC50 is 4.69. In [16], this compound registered an IC50 of 57 nM and a negative logarithm of the IC50 (pIC50) of 7.25.

Consider `C[C@H](CS)C(=O)N1CCC[C@H]1C(=O)O` [CAPTOPRIL], for which the inhibition result in [23] was “Active”.

As for `C[C@H](CS)C(=O)N[C@H](Cc1ccccc1)C(=O)O`, the results for the IC50 in series [3] and in [16] were 7000 nM and 121 nM, respectively. The figures for the pIC50 in [3] and in series [16] were 5.16 and 6.92, respectively.
